Calls of active or inactive are those of the source. No cut-off for these calls is given here.
What was measured:
CCRF-CEM = assay: Cytotoxicity against human CCRF-CEM cells after 72 hrs by coulter counting; type: functional, cell-based
Escherichia coli = assay: Activity of Escherichia coli PNP assessed per mg of protein at 100 uM by UV spectrometric analysis
Outline: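 Samples taken at several times; substrate and product resolved by C-18 HPLC (5–50% acetonitrile gradient, NH₄H₂PO₄ pH 4.5) with UV detection. Rate in nmoles/mg/h; mean of at least 2 measurements.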

NCI-H23 [1] = assay: Antitumor activity against human NCI-H23 cells xenografted in nude mouse assessed as tumor growth inhibition at 33 to 75 mg/kg, ip qd for 9 consecutive days; type: functional, organism-based
Outline: (§1)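 NCI-H23 tumors grown on the flanks of nude mice; once tumors were about 200 mg, animals received 33, 50 or 75 mg/kg ip daily for 9 consecutive days; tumor growth and body weight followed.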

ZR-75-1 = assay: Cytotoxicity against human ZR-75-1 cells assessed as cell viability after 72 hrs by sulforhodamine B assay; type: functional, cell-based; details: ZR-75-1, 72 h
Outline: (§2)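 Cells plated and kept at 37 °C with a range of compound concentrations for 72 h of continuous exposure; viability by sulforhodamine B staining, absorbance at 570 nm; concentration inhibiting growth by 50% determined from a single experiment.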

NCI-H23 [2] = assay: Cytotoxicity against human NCI-H23 cells assessed as cell viability after 72 hrs by sulforhodamine B assay; type: functional, cell-based; details: NCI-H23, 72 h; outline: as §2
SNB-7 = assay: Cytotoxicity against human SNB7 cells assessed as cell viability after 72 hrs by sulforhodamine B assay; type: functional, cell-based; details: SNB-7, 72 h; outline: as §2
NCI-H23 [3] = assay: Antitumor activity against human NCI-H23 cells xenografted in nude mouse assessed as tumor growth inhibition at maximum tolerated dose, ip qd for 9 consecutive days; type: functional, organism-based; outline: as §1
PC-3 = assay: Cytotoxicity against human PC3 cells assessed as cell viability after 72 hrs by sulforhodamine B assay; type: functional, cell-based; details: PC-3, 72 h; outline: as §2
LOX IMVI = assay: Cytotoxicity against human LOXIMVI cells assessed as cell viability after 72 hrs by sulforhodamine B assay; type: functional, cell-based; outline: as §2
Mus musculus [4] = assay: Toxicity in nude mouse xenografted with human NCI-H23 cells assessed as mortality at 75 mg/kg, ip qd for 9 consecutive days; type: organism-based; parameters: dose 75 mg/kg, route intraperitoneal; details: in vivo
Outline: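 NCI-H23 tumours grown subcutaneously on the flanks of nude mice. Dosing began once tumours reached about 200 mg: 33, 50 or 75 mg/kg given ip once daily for 9 consecutive days. Tumour growth, deaths and body-weight loss were recorded.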

CAKI-1 = assay: Cytotoxicity against human Caki1 cells assessed as cell viability after 72 hrs by sulforhodamine B assay; type: functional, cell-based; details: CAKI-1, 72 h; outline: as §2
DLD-1 = assay: Cytotoxicity against human DLD1 cells assessed as cell viability after 72 hrs by sulforhodamine B assay; type: functional, cell-based; details: DLD-1, 72 h; outline: as §2
Mus musculus [5] = assay: Toxicity in nude mouse xenografted with human NCI-H23 cells assessed as decrease in body weight at 75 mg/kg, ip qd for 9 consecutive days; type: organism-based; parameters: dose 75 mg/kg, route intraperitoneal; scale not given: the % may be the effect or the level left; details: in vivo; outline: as §1

CCCc1ncnc2c1ncn2[C@@H]1O[C@H](CO)[C@@H](O)[C@H]1O
IC50 (CCRF-CEM): 6.8 µM
Activity (Escherichia coli): 72000 nmol/h

Cc1ncnc2c1ncn2[C@H]1C[C@H](O)[C@@H](CO)O1
Activity (Escherichia coli): 461000 nmol/h

Cc1ncnc2c1ncn2[C@@H]1O[C@H](CO)[C@@H](O)[C@@H]1O
IC50 (CCRF-CEM): > 130 µM
Activity (Escherichia coli): 14 nmol/h

OC[C@H]1O[C@@H](n2cnc3c(C4CC4)ncnc32)[C@H](O)[C@@H]1O
IC50 (CCRF-CEM): 1 µM
growth inhibition (GI) (NCI-H23 [1]): inactive
IC50 (ZR-75-1): 23 µM
Activity (Escherichia coli): 51000 nmol/h
IC50 (NCI-H23 [2]): 1 µM
IC50 (SNB-7): 33 µM
growth inhibition (GI) (NCI-H23 [3]): inactive
IC50 (PC-3): 67 µM
IC50 (LOX IMVI): > 200 µM
Activity (Mus musculus [4]): Toxic
IC50 (CAKI-1): > 200 µM
IC50 (DLD-1): 170 µM

CCCCc1ncnc2c1ncn2[C@@H]1O[C@H](CO)[C@@H](O)[C@H]1O
IC50 (CCRF-CEM): 49 µM
Activity (Escherichia coli): 86000 nmol/h

OC[C@H]1O[C@@H](n2cnc3c(-c4cccs4)ncnc32)[C@H](O)[C@@H]1O
IC50 (CCRF-CEM): 0.09 µM
growth inhibition (GI) (NCI-H23 [1]): inactive
IC50 (ZR-75-1): 0.3 µM
Activity (Mus musculus [5]): 14%
Activity (Escherichia coli): 9900 nmol/h
IC50 (NCI-H23 [2]): 0.6 µM
IC50 (SNB-7): 10 µM
growth inhibition (GI) (NCI-H23 [3]): inactive
IC50 (PC-3): 0.9 µM
IC50 (LOX IMVI): 0.3 µM
IC50 (CAKI-1): 30 µM
IC50 (DLD-1): 0.9 µM

OC[C@H]1O[C@@H](n2cnc3c(C4CCCC4)ncnc32)[C@H](O)[C@@H]1O
IC50 (CCRF-CEM): 16 µM
Activity (Escherichia coli): 42000 nmol/h

OC[C@H]1O[C@@H](n2cnc3c(-c4ccccc4)ncnc32)[C@H](O)[C@@H]1O
IC50 (CCRF-CEM): 0.62 µM
IC50 (ZR-75-1): 1.2 µM
Activity (Escherichia coli): 21000 nmol/h
IC50 (NCI-H23 [2]): 1.2 µM
IC50 (SNB-7): 31 µM
IC50 (PC-3): 1.2 µM
IC50 (LOX IMVI): 6.2 µM
IC50 (CAKI-1): 31 µM
IC50 (DLD-1): 6 µM

Nc1nc(F)nc2c1ncn2[C@@H]1O[C@H](CO)[C@@H](O)[C@@H]1O
Activity (Escherichia coli): 1300 nmol/h

CC(C)Cc1ncnc2c1ncn2[C@@H]1O[C@H](CO)[C@@H](O)[C@H]1O
IC50 (CCRF-CEM): > 130 µM
Activity (Escherichia coli): 79000 nmol/h

OC[C@H]1O[C@@H](n2cnc3c(C4CCC4)ncnc32)[C@H](O)[C@@H]1O
IC50 (CCRF-CEM): 7 µM
Activity (Escherichia coli): 63000 nmol/h

Cc1ncnc2c1ncn2[C@@H]1O[C@H](CO)[C@@H](O)[C@H]1O
IC50 (CCRF-CEM): 0.02 µM
Activity (Escherichia coli): 84000 nmol/h

Nc1ncnc2c1ncn2[C@@H]1O[C@H](CO)[C@@H](O)[C@H]1O
Activity (Escherichia coli): 398000 nmol/h

CCc1ncnc2c1ncn2[C@@H]1O[C@H](CO)[C@@H](O)[C@H]1O
IC50 (CCRF-CEM): 0.72 µM
Activity (Escherichia coli): 69000 nmol/h
